# Measurements taken from ChEMBL document CHEMBL4020840, “Synthesis and Biological Evaluation of Selenium-Containing 4-Anilinoquinazoline Derivatives as Novel Antimitotic Agents” (J Med Chem, 2018).
# Assays:
# A549 [1] = assay: Induction of apoptosis in human A549 cells assessed as live cells at 2 nM after 24 hrs by Annexin V-FITC/propidium iodide staining based flow cytometry (reference value: 98.84%); type: functional
# [2] = Selectivity index, ratio of IC50 for human LO2 cells to IC50 for human A549 cells; type: functional
# Outline: (§1)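 MTT assay in normal cells and A549: seeding at 5 × 10³ cells/well for 24 h, 48 h compound exposure, then 5 mg/mL MTT for 4 h, DMSO solubilisation and absorbance at 570 nm. IC50 values came from dose–response curves of at least three independent experiments. Selectivity ratio = IC50 in normal cells / IC50 in A549.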
# [3] = Selectivity index, ratio of IC50 for HLF to IC50 for human A549 cells; outline: as §1
# A549 [4] = assay: Growth inhibition of human A549 cells after 48 hrs by MTT assay; type: functional, cell-based; conditions: A549, 48 h
# HCT-116 = assay: Growth inhibition of human HCT116 cells after 48 hrs by MTT assay; type: functional, cell-based; conditions: HCT-116, 48 h
# Outline: (§2)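 MTT assay: log-phase cells plated at 5 × 10³/well for 24 h, then exposed to a range of test concentrations for 48 h. MTT (5 mg/mL) added for 4 h, formazan dissolved in DMSO, absorbance read at 570 nm. IC50 is the concentration giving 50% growth inhibition, from dose-response curves; at least three independent experiments, mean ± SE.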
# HepG2 = assay: Growth inhibition of human HepG2 cells after 48 hrs by MTT assay; type: functional, cell-based; conditions: HepG2, 48 h; outline: as §2
# MDA-MB-231 = assay: Growth inhibition of human MDA-MB-231 cells after 48 hrs by MTT assay; type: functional, cell-based; conditions: MDA-MB-231, 48 h; outline: as §2
# LoVo = assay: Growth inhibition of human LoVo cells after 48 hrs by MTT assay; type: functional, cell-based; outline: as §2
# RKO = assay: Growth inhibition of human RKO cells after 48 hrs by MTT assay; type: functional, cell-based; outline: as §2
# MCF7 = assay: Antiproliferative activity against human MCF7 cells after 48 hrs by MTT assay; type: functional, cell-based; conditions: MCF7, 48 h; outline: as §2
# HeLa = assay: Antiproliferative activity against human HeLa cells after 48 hrs by MTT assay; type: functional, cell-based; outline: as §2
# MGC-803 = assay: Antiproliferative activity against human MGC803 cells after 48 hrs by MTT assay; type: functional, cell-based; conditions: MGC-803, 48 h; outline: as §2
# A549/CDDP = assay: Growth inhibition of human A549/CDDP cells after 48 hrs by MTT assay; type: functional, cell-based; outline: as §2
# [5] = Growth inhibition of human HepG2/DOX cells after 48 hrs by MTT assay; type: functional, cell-based; outline: as §2
# [6] = Resistance factor, ratio of IC50 for human A549/CDDP cells to IC50 for human A549 cells; type: functional
# Outline: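 MTT assay: log-phase cells were seeded at 5 × 10³/well for 24 h, then exposed to a concentration series for 48 h. MTT (5 mg/mL) was added for 4 h, formazan was dissolved in DMSO, and A570 was read. IC50 values came from dose–response curves of at least three independent experiments. Resistance factor = IC50 in the resistant line / IC50 in the parental sensitive line.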
# [7] = Inhibition of porcine brain tubulin polymerization measured every 60 secs for 90 mins by DAPI staining based fluorescence assay; parameters: species or system Sus scrofa
# Outline: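 Purified tubulin was tested in a kit assay. Final buffer: 80 mM PIPES sesquisodium (pH 6.9), 2.0 mM MgCl₂, 0.5 mM EGTA, 1 mM GTP, 10.2% glycerol. Compound (0.1–10 μM) was prewarmed at 37 °C for 1 min before tubulin was added. DAPI reporter fluorescence (ex 340 / em 410 nm) was read every 60 s for 90 min. Area under the curve gave percent inhibition versus control and the IC50.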
# [8] = Antiproliferative activity against HLF after 48 hrs by MTT assay; type: cell-based; conditions: Homo sapiens; outline: as §2
# A549 [9] = assay: Cell cycle arrest in human A549 cells assessed as accumulation at G2/M phase at 4 nM up to 24 hrs by propidium iodide staining based flow cytometry (reference value: 10.13%); type: functional
# Outline: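 A549 seeded in six-well plates at 3 × 10⁵ cells/well and treated for 12 or 24 h; vehicle 0.01% DMSO. Cells fixed overnight in ice-cold 70% ethanol, treated with RNase A at 37 °C for 30 min, then stained with PI at 4 °C for 30 min. About 10 000 events acquired by flow cytometry at 488 nm; three experiments.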
# A549 [10] = assay: Induction of apoptosis in human A549 cells assessed as early apoptotic cells at 2 nM after 24 hrs by Annexin V-FITC/propidium iodide staining based flow cytometry (reference value: 0.98%); type: functional
# A549 [11] = assay: Induction of apoptosis in human A549 cells assessed as late apoptotic cells at 2 nM after 24 hrs by Annexin V-FITC/propidium iodide staining based flow cytometry (reference value: 0.08%); type: functional
# A549 [12] = assay: Induction of apoptosis in human A549 cells assessed as necrotic cells at 2 nM after 24 hrs by Annexin V-FITC/propidium iodide staining based flow cytometry (reference value: 0.10%); type: functional
# A549 [13] = assay: Induction of apoptosis in human A549 cells assessed as live cells at 4 nM after 24 hrs by Annexin V-FITC/propidium iodide staining based flow cytometry (reference value: 98.84%); type: functional
# A549 [14] = assay: Induction of apoptosis in human A549 cells assessed as early apoptotic cells at 4 nM after 24 hrs by Annexin V-FITC/propidium iodide staining based flow cytometry (reference value: 0.98%); type: functional
# A549 [15] = assay: Induction of apoptosis in human A549 cells assessed as late apoptotic cells at 4 nM after 24 hrs by Annexin V-FITC/propidium iodide staining based flow cytometry (reference value: 0.08%); type: functional
# A549 [16] = assay: Induction of apoptosis in human A549 cells assessed as necrotic cells at 4 nM after 24 hrs by Annexin V-FITC/propidium iodide staining based flow cytometry (reference value: 0.10%); type: functional
# A549 [17] = assay: Induction of apoptosis in human A549 cells assessed as live cells at 2 nM after 48 hrs by Annexin V-FITC/propidium iodide staining based flow cytometry (reference value: 98.49%); type: functional
# A549 [18] = assay: Induction of apoptosis in human A549 cells assessed as early apoptotic cells at 2 nM after 48 hrs by Annexin V-FITC/propidium iodide staining based flow cytometry (reference value: 1.48%); type: functional
# A549 [19] = assay: Induction of apoptosis in human A549 cells assessed as late apoptotic cells at 2 nM after 48 hrs by Annexin V-FITC/propidium iodide staining based flow cytometry (reference value: 0.03%); type: functional
# A549 [20] = assay: Induction of apoptosis in human A549 cells assessed as necrotic cells at 2 nM after 48 hrs by Annexin V-FITC/propidium iodide staining based flow cytometry relative to control; type: functional
# A549 [21] = assay: Induction of apoptosis in human A549 cells assessed as live cells at 4 nM after 48 hrs by Annexin V-FITC/propidium iodide staining based flow cytometry (reference value: 98.49%); type: functional
# A549 [22] = assay: Induction of apoptosis in human A549 cells assessed as early apoptotic cells at 4 nM after 48 hrs by Annexin V-FITC/propidium iodide staining based flow cytometry (reference value: 1.48%); type: functional
# A549 [23] = assay: Induction of apoptosis in human A549 cells assessed as late apoptotic cells at 4 nM after 48 hrs by Annexin V-FITC/propidium iodide staining based flow cytometry (reference value: 0.03%); type: functional
# A549 [24] = assay: Induction of apoptosis in human A549 cells assessed as necrotic cells at 4 nM after 48 hrs by Annexin V-FITC/propidium iodide staining based flow cytometry relative to control; type: functional
# L02 = assay: Antiproliferative activity against human LO2 cells after 48 hrs by MTT assay; type: cell-based; conditions: L02, 48 h; outline: as §2
# BJ = assay: Antiproliferative activity against human BJ cells after 48 hrs by MTT assay; type: cell-based; outline: as §2
# [25] = Selectivity index, ratio of IC50 for human BJ cells to IC50 for human A549 cells; type: functional; outline: as §1
smiles,measurement,setting,value
Cc1nc(N(C)c2ccc([Se]C#N)cc2)c2ccccc2n1,Activity,A549 [1],82.96%
same,Ratio IC50,[2],4.1
same,Ratio IC50,[3],4.6
same,IC50,A549 [4],11 nM
same,IC50,HCT-116,15 nM
same,IC50,HepG2,9 nM
same,IC50,MDA-MB-231,20 nM
same,IC50,LoVo,32 nM
same,IC50,RKO,9 nM
same,IC50,MCF7,19 nM
same,IC50,HeLa,9 nM
same,IC50,MGC-803,12 nM
same,IC50,A549/CDDP,32 nM
same,IC50,[5],29 nM
same,Ratio IC50,[6],3.56
same,IC50,[7],3120 nM
same,IC50,[8],41 nM
same,Activity,A549 [9],69.69%
same,Activity,A549 [10],13.55%
same,Activity,A549 [11],2.38%
same,Activity,A549 [12],1.11%
same,Activity,A549 [13],64.96%
same,Activity,A549 [14],27.46%
same,Activity,A549 [15],5.58%
same,Activity,A549 [16],1.77%
same,Activity,A549 [17],74.73%
same,Activity,A549 [18],17.56%
same,Activity,A549 [19],5.78%
same,Activity,A549 [20],1.94%
same,Activity,A549 [21],40.54%
same,Activity,A549 [22],21.45%
same,Activity,A549 [23],29.41%
same,Activity,A549 [24],7.59%
same,IC50,L02,37 nM
same,IC50,BJ,33 nM
same,Ratio IC50,[25],3.7
